High-throughput results deposited in PubChem by PCMD.
Hits are enriched below; roughly 1% of the tested compounds scored in any of these assays.
Yeast growth tox: Inhibitors of S. cerevisiae growth, toxicity; S. cerevisiae wild-type growth, A595 turbidity, 16 h; growth inhibition, % at 25 µM (by protocol); 30,000 compounds, 0.3% hits; AID 685;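 active = mutant and wild-type yeast strains alike exhibit over 30% growth inhibition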;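 also: 0% = untreated cell controls and 100% = YPD media blanks without cells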
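Incubation: 16 h growth with compound, 30 °C; Material: S. cerevisiae wild-type or eIF2Bepsilon-R284H mutant strain; Signal: turbidity measured as absorbance at 595 nm; Medium: YPD yeast growth medium; Measure: growth inhibition (%) versus cell controls and blanks; Doses: 25 µM single dose.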
eIF2B yeast act: eIF2B (yeast) activity modulation. S. cerevisiae eIF2B-epsilon R284H, GCN4-lacZ luminescence. inhibition, % at 25 µM (by protocol). 27,000 compounds, 0.91% hits;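 active = mutant luminescence inhibited past about 50% while wild type luminescence and mutant growth stay under set limits, limit read from the data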
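material = yeast eIF2B-epsilon R284H mutant carrying GCN4–beta-galactosidase fusion | schedule = 16 h growth with compound at 30 °C, 90 min Beta-Glo step | measured by = luminescence and A595 | compound dosing = one concentration, 25 µM, 0.25% DMSO | read-out basis = % inhibition of reporter signal and growth versus controls | buffer or medium = YPD medium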
* = called active by the depositor; . = no result given; ! = a repeat was not active.

SMILES | Yeast growth tox | eIF2B yeast act
CCOCC(=O)Nc1ccc(F)c(F)c1 | 0.3 | 12.3
COc1ccc(-c2nnn(CC(=O)N(Cc3ccc(F)cc3)C(C(=O)NC3CCCC3)c3ccc(F)cc3)n2)cc1 (configuration not stated) | -7.9 | 55.5*
Cc1cccc(C)c1NC(=O)CSc1nc(-c2ccco2)cc(C(F)(F)F)n1 | -10.9 | 16.9
CCOc1ccccc1NC(=O)C1CCCCN1S(=O)(=O)c1ccc(F)cc1 (configuration not stated) | 26.5 | 21.2
CCC(C)NS(=O)(=O)c1ccc(S(=O)(=O)N2CCCC3(CCCCC3)C2)cc1 (configuration not stated) | 9.3 | 15.0
COc1ccc(C2=NOC(CN3C(=O)c4ccccc4S3(=O)=O)C2)cc1 (configuration not stated) | . | 42.9
COc1ccc(C(=O)Nn2c(C)nnc2-n2nc(C)cc2C)cc1OC | -0.4 | 55.6*
Cc1cc2n(c(=O)c1C#N)CCCN2c1cccc(Cl)c1 | -3.2 | 44.7
CN1CCN(CCC(=O)Nc2ccc3c(c2)OCO3)CC1 | 7.2 | 55.6*
CCCc1ccc(Oc2c(-c3ccc(O)c(C)c3O)n[nH]c2C)cc1 | 81.4* | -31.7
CCOC(=O)CN(C(=O)Cn1nnc(-c2ccc(OC)cc2)n1)C(C(=O)NC1CCCC1)c1ccc(F)cc1 (configuration not stated) | 16.2 | 17.4
O=C1CC(O)(C(F)(F)F)Oc2c1ccc1ccccc21 (configuration not stated) | 2.0 | 45.6
CCn1cc(C(=O)NCc2ccc3c(c2)OCO3)c(=O)c2cc(F)c(N3CCN(C(=O)c4ccco4)CC3)cc21 | 8.6 | -10.6
CC1CCN(CCCNC(=O)c2ccc(CSCc3cccc(Cl)c3)o2)CC1 | 5.8 | 19.4
c1ccc(SCCc2ccncc2)cc1 | 9.3 | .
COc1ccc(CC(=O)Nc2ccc(N3CCN(c4ccc(OC)cc4)CC3)c(C#N)c2)cc1 | -26.1 | 53.3*
CCOC(=O)C1=C(C)NC(=O)C(C(N)=O)C1c1ccccc1 (configuration not stated) | -4.9 | .
COC(=O)c1cc2occc2n1CC(=O)Nc1ccc(OC)c(OC)c1 | -2.3 | 60.3*
Cc1cccc(N2C(=S)N=C(Nc3c(C)cccc3C)C23CCOC(C)(C)C3)c1 (configuration not stated) | 27.9 | .
O=c1/c(=C/c2ccc(O)cc2)sc2n1CCCN=2 | 16.4 | 78.8*
CS(=O)(=O)Nc1ccccc1C(=O)N1CCN(c2ccccc2)CC1 | 14.1 | 13.9
Cc1onc(-c2ccccc2)c1-c1n[nH]c(=S)n1-c1ccccc1 | -22.5 | -7.2
CCn1c(CNc2nc3ccccc3n2C(C)C)nc2ccccc21 | 8.3 | 53.2*
Cc1cc(/C=N/n2cnnc2)c(C)n1-c1ccc(OCc2ccc(Cl)cc2Cl)cc1 | 62.3* | 1.4
O=C(Cn1cnc2c(nnn2-c2ccc(F)cc2)c1=O)N1CCCC1 | 0.9 | 47.3
SMILES | Yeast growth tox | eIF2B yeast act
Cc1csc(NC(=O)CSc2nc(C)cs2)n1 | 10.2 | 15.9
C=C(C)C1Cc2c(C)nn(-c3cc(C)c4ccccc4n3)c2C1 (configuration not stated) | -5.3 | 17.5
COc1ccc(N2CCN(C(=O)CN(C)S(=O)(=O)c3cnc[nH]3)CC2)cc1 | 18.1 | 13.1
CN1CCN(C(=O)CSc2nc(-c3ccncc3)ccc2C#N)CC1 | 12.1 | 71.2*
CCC(Sc1nc2sc(C(=O)OC)c(C)c2c(=O)n1N)C(=O)N(CC)CC (configuration not stated) | -56.4 | 7.5
O=C(Nc1cccnc1)c1ccccc1Oc1ccccc1 | -5.1 | 63.7*
CN=C1S/C(=C\c2cccn2-c2cccc(Br)c2)C(=O)N1C | -14.3 | 21.1
O=C(C1CCCN(Cc2ccccc2)C1)N1CCCCC1 (configuration not stated) | 9.6 | 11.6
CCCOc1ccc(N2C(=O)CC(SC(=NCC)Nc3cccc(F)c3)C2=O)cc1 (configuration not stated) | -44.3 | 52.7*
CCCc1nnc(NC(=O)CN2C(=O)c3ccccc3C2=O)s1 | 16.9 | 19.9
Cc1ccc(-c2cc3nc(-c4ccccc4)cc(N4CCOCC4)n3n2)cc1 | -30.3 | .
C=CCn1c(CCNC(=O)c2ccccc2F)nnc1SCC(=O)Nc1nc2ccccc2s1 | 15.8 | .
CN(Cc1ccccc1)C1CC(=O)N(c2ccc(C(=O)O)cc2)C1=O (configuration not stated) | -0.6 | -7.3
CCOC(=O)/C=c1\sc2n(c1=O)CCN=2 | -14.5 | 38.4
COC(=O)c1cc2occc2n1CC(=O)Nc1cc(OC)cc(OC)c1 | -27.1 | 7.4
FC(F)(F)c1cc(-c2ccccc2)nc(NC2CCCC2)n1 | 5.8 | .
Cn1c(=O)[nH]c(=O)c2c1nc(SCC(O)CO)n2Cc1ccccc1Cl (configuration not stated) | 4.5 | 60.9*
COCCn1c(C2CCCCC2)nc2sc3ccccc3c(=O)c2c1=O | 9.8 | -1.2
COc1ccc(/C(O)=C2/C(=O)C(=O)N(CCCN(C)C)C2c2ccc(C)o2)cc1Cl (configuration not stated) | 12.3 | -7.5
Brc1cnc(N2CCOCC2)nc1N1CCCCC1 | 9.2 | 30.2
COc1ccc(N(CC(=O)NC2CCCCCC2)S(=O)(=O)c2c(C)nn(C)c2C)cc1 | -29.6 | 14.1
COc1ccc(CC(=O)Nc2ccc(S(=O)(=O)Nc3cc(C)on3)cc2)cc1 | 12.3 | 14.3
COc1cccc(/C=C/C(=O)c2c(O)cc(C)oc2=O)c1O | 33.9* | 24.8
COCC(=O)Nc1cc(OC)c(Cl)cc1OC | -5.1 | 55.1*
Cn1c(O)c(C=Nc2ccc(Cc3ccncc3)cc2)c(=O)n(C)c1=O | 0.8 | 15.4
SMILES | Yeast growth tox | eIF2B yeast act
O=C(CC1(C(F)(F)F)OCCO1)Nc1ccc2c(c1)OCO2 | -12.0 | 23.2
COc1cc(NC(=O)c2ccccc2)c(OC)cc1Cl | 8.6 | -3.2
CCCCS(=O)Cc1ccccc1 (configuration not stated) | 19.0 | 16.0
COC(=O)c1cc2ccccc2oc1=O | 4.5 | 23.1
Cc1cccc(NCN2C(=O)c3ccccc3C2=O)c1 | -1.1 | 14.4
O=C1c2ccccc2S(=O)(=O)N1CC1CC(c2ccccc2)=NO1 (configuration not stated) | 42.1* | -7.4
Oc1cc(Cc2ccccc2)cnc1CN1CCCCC1 | -15.4 | 56.3*
Cc1ccc(OCCCC(=O)Nc2ccc(S(=O)(=O)Nc3cc(C)on3)cc2)cc1 | 1.7 | 53.2*
O=C1CNC(=O)N1Cc1ccc(Br)cc1 | -8.9 | 51.0*
O=C(Nc1ccc(Oc2cccc3ccccc23)cc1)c1ccco1 | 19.7 | .
CCCCCC(=O)N(O)C1CC(=O)N(c2ccccc2)C1=O (configuration not stated) | 38.2* | 46.6
COC(=O)C(NC(C)=O)(Nc1nc(C)cs1)C(F)(F)F (configuration not stated) | 15.5 | .
O=C(CN1CCN(c2ccccc2)CC1)Nc1ccc(Oc2ccccc2)cc1 | -5.4 | .
Brc1ccc(CN2CCSCC2)cc1 | 8.8 | 10.8
Cc1nn(C)c(C)c1/C=N/O | 4.8 | 25.9
CS(=O)(=O)N(CCc1ccccc1)CC(=O)NCc1ccco1 | 19.7 | 8.9
COC(=O)C1=C(N)c2c(F)cccc2C1(C#N)c1ccc(F)cc1 (configuration not stated) | 8.2 | 14.1
O=C(Nc1ccccn1)C(=O)N1CCCCC1 | -2.6 | -24.9
C1CCC(C23CC4CC(CC(C4)C2)C3)NC1 (configuration not stated) | 16.3 | -1.9
